Source: ChEMBL document CHEMBL1759847, “Design and synthesis of isoquinolines and benzimidazoles as RAF kinase inhibitors” (Bioorg Med Chem Lett, 2011)

These compounds were tested against RAF proto-oncogene serine/threonine-protein kinase (Homo sapiens, UniProt P04049) (assay: Inhibition of human cRAF using [gamma-33P-ATP] as a substrate by scintillation counting).
Procedure, shortened: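 Recombinant human c-RAF (5–10 mU) in 25 mM Tris pH 7.5 with 0.02 mM EGTA, 10 mM Mg acetate and 0.66 mg/mL myelin basic protein as phosphoacceptor; started by adding MgATP mix containing [γ-33P]ATP (approx. 500 cpm/pmol). Incubated 40 min at room temperature, stopped with 3% phosphoric acid, spotted on P30 filtermat, washed, dried and counted by scintillation.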

Chain of RAF proto-oncogene serine/threonine-protein kinase (P04049 whole entry): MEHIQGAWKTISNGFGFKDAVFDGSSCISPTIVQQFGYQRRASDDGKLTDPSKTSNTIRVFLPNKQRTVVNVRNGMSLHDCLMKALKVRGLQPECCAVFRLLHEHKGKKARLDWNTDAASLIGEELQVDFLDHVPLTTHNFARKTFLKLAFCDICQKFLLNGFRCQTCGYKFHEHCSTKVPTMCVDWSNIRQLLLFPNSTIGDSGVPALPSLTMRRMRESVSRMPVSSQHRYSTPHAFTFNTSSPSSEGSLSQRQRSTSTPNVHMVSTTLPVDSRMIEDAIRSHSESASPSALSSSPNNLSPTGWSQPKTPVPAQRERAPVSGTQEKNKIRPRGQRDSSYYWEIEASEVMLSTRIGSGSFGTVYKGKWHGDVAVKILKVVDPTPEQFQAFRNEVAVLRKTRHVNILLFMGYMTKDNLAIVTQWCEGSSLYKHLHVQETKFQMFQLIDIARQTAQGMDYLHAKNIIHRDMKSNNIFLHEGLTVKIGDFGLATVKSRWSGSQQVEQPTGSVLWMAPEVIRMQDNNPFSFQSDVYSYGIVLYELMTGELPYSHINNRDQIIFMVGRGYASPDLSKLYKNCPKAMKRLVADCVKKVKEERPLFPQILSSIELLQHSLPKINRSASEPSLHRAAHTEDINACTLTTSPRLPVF

| Compound | IC50 |
| --- | --- |
| CC(=O)Nc1nc2ccc(CCNC(=O)Nc3cc(C(F)(F)F)ccc3OCCN)cc2[nH]1 | 250 nM |
| CNC(=O)c1nc2ccc(CCNC(=O)Nc3ccc(Cl)c(C(F)(F)F)c3)cc2[nH]1 | 280 nM |
| CC(=O)Nc1nc2ccc(CCNC(=O)Nc3cccc(C(F)(F)F)c3)cc2[nH]1 | 480 nM |
| COc1cc(Cl)c(C)cc1NC(=O)NCCc1ccc2nc(NC(C)=O)[nH]c2c1 | 320 nM |
| CNCCOc1ccc(C)cc1NC(=O)NCCc1ccc2nc(NC(C)=O)[nH]c2c1 | 580 nM |
| CC(=O)Nc1nc2ccc(CCNC(=O)Nc3ccc(C)c(Cl)c3)cc2[nH]1 | 530 nM |
| CC(=O)Nc1nc2ccc(CCNC(=O)Nc3cc(C)c(Cl)cc3OCCN)cc2[nH]1 | 550 nM |
| CNC(=O)c1cc2ccc(CCNC(=O)Nc3cc(C(F)(F)F)c(Cl)cc3OCCN(C)C)cc2cn1 | 340 nM |
| CNCCOc1cc(Cl)c(C)cc1NC(=O)NCCc1ccc2nc(NC(C)=O)[nH]c2c1 | 490 nM |
| CNC(=O)c1nc2ccc(CCNC(=O)Nc3cc(C(F)(F)F)ccc3OC)cc2[nH]1 | 340 nM |
| COC(=O)Nc1nc2ccc(CCNC(=O)Nc3cc(C(F)(F)F)ccc3OC)cc2[nH]1 | 810 nM |
| CNC(=O)c1cc2ccc(CCNC(=O)Nc3cc(C(F)(F)F)ccc3F)cc2cn1 | 250 nM |
| CNC(=O)c1cc2ccc(CCNC(=O)Nc3ccc(C(F)(F)F)cc3)cc2cn1 | 370 nM |
| COC(=O)Nc1nc2ccc(CCNC(=O)Nc3ccc(Cl)c(C(F)(F)F)c3)cc2[nH]1 | 660 nM |
| CC(=O)Nc1nc2ccc(CCNC(=O)Nc3ccc(Cl)c(Cl)c3)cc2[nH]1 | 480 nM |
| CNC(=O)c1cc2ccc(CCNC(=O)Nc3cccc(OC(F)(F)F)c3)cc2cn1 | 260 nM |
| CNC(=O)c1cc2ccc(CCNC(=O)Nc3ccc(F)c(C(F)(F)F)c3)cc2cn1 | 240 nM |
| CC(=O)Nc1nc2ccc(CCNC(=O)Nc3cc(C(F)(F)F)ccc3OCC3CCCN3)cc2[nH]1 (stereo not drawn) | 230 nM |
| CNC(=O)c1cc2ccc(CCNC(=O)Nc3cccc(C(F)(F)F)c3)cc2cn1 | 360 nM |
| CNC(=O)c1cc2ccc(CCNC(=O)Nc3cc(C(F)(F)F)ccc3OCCN(C)C)cc2cn1 | 450 nM |

The remaining lines, values ahead:

| IC50 | Compound |
| --- | --- |
| 110 nM | CNC(=O)c1cc2ccc(CCNC(=O)Nc3cc(Cl)c(C)cc3OC)cc2cn1 |
| 210 nM | CNCCOc1ccc(C(F)(F)F)cc1NC(=O)NCCc1ccc2nc(NC(C)=O)[nH]c2c1 |
| 160 nM | CNC(=O)c1cc2ccc(CCNC(=O)Nc3ccc(Cl)c(C(F)(F)F)c3)cc2cn1 |
| 190 nM | CNC(=O)c1cc2ccc(CCNC(=O)Nc3cc(C)c(Cl)cc3OC)cc2cn1 |
| 170 nM | COc1ccc(C(F)(F)F)cc1NC(=O)NCCc1ccc2nc(NC(C)=O)[nH]c2c1 |
| 190 nM | COc1cc(C)c(Cl)cc1NC(=O)NCCc1ccc2nc(NC(C)=O)[nH]c2c1 |
| 140 nM | CC(=O)Nc1nc2ccc(CCNC(=O)Nc3ccc(Cl)c(C(F)(F)F)c3)cc2[nH]1 |
| 200 nM | CNC(=O)c1cc2ccc(CCNC(=O)Nc3ccc(C)c(C(F)(F)F)c3)cc2cn1 |
| 80 nM | CNC(=O)c1cc2ccc(CCNC(=O)Nc3cc(C(F)(F)F)c(Cl)cc3OC)cc2cn1 |
| 120 nM | CNC(=O)c1cc2ccc(CCNC(=O)Nc3cc(C(F)(F)F)ccc3OC)cc2cn1 |
| 230 nM | CNCCOc1cc(Cl)c(C(F)(F)F)cc1NC(=O)NCCc1ccc2nc(NC(C)=O)[nH]c2c1 |
| 200 nM | CNC(=O)c1cc2ccc(CCNC(=O)Nc3cccc(S(=O)(=O)C(F)(F)F)c3)cc2cn1 |
| 180 nM | CC(=O)Nc1nc2ccc(CCNC(=O)Nc3cc(C(F)(F)F)c(Cl)cc3OCCN)cc2[nH]1 |
